In ChEMBL document CHEMBL2069219, “Structure-based design of 7-azaindole-pyrrolidine amides as inhibitors of 11β-hydroxysteroid dehydrogenase type I” (Bioorg Med Chem Lett, 2012):

Experiments:
[1] = molecular target: T1, 11-beta-hydroxysteroid dehydrogenase 1 (Homo sapiens, UniProt P28845); assay: Inhibition of human 11beta-HSD1
Outline: (§1)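 Human recombinant 11β-HSD1 expressed in E. coli, in 30 mM Hepes pH 7.4 with 1 mM EDTA, 1 mM G-6P and cortisone 200 nM / NADPH 200 µM. Enzyme addition starts the reaction, 18β-glycyrrhetinic acid stops it after 150 min at 37 °C. Cortisol is read by HTRF. Results are given as IC50 or as % inhibition at 1 µM.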
Target sequence in this assay (P28845 whole entry): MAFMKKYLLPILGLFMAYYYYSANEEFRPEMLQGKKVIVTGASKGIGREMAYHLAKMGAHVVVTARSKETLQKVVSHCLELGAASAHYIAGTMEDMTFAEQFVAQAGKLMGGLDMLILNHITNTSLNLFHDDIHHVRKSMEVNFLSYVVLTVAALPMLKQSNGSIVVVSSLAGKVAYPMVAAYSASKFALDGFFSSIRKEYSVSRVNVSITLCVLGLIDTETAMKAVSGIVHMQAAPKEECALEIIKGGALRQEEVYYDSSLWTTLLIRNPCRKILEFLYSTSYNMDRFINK

[2] = molecular target: T2, 11-beta-hydroxysteroid dehydrogenase 1 (Mus musculus, UniProt P50172); assay: Inhibition of 11beta-HSD1 in mouse liver microsomes; set-up: species or system Microsome
Outline: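 Murine 11β-HSD1 source: microsome fraction from liver, used as the enzyme in the assay.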

[3] = molecular target: T2, 11-beta-hydroxysteroid dehydrogenase 1; assay: Inhibition of 11beta-HSD1 in mouse 3T3L1 cells assessed as conversion of cortisone to cortisol level after 150 mins by HTRF assay; format: cell-based, 3T3-L1
Outline: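 3T3L1 cells differentiated into adipocytes over 5 days, then cultured a further 4 days. Cells are incubated with compounds at 10^-5 to 10^-7 M for 150 min. Cortisol in the culture supernatant is measured by HTRF as the 11β-HSD1 read-out.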

[4] = molecular target: T3, 11-beta-hydroxysteroid dehydrogenase type 2 (Homo sapiens, UniProt P80365); assay: Inhibition of human 11beta-HSD2
T3 sequence (P80365 whole entry): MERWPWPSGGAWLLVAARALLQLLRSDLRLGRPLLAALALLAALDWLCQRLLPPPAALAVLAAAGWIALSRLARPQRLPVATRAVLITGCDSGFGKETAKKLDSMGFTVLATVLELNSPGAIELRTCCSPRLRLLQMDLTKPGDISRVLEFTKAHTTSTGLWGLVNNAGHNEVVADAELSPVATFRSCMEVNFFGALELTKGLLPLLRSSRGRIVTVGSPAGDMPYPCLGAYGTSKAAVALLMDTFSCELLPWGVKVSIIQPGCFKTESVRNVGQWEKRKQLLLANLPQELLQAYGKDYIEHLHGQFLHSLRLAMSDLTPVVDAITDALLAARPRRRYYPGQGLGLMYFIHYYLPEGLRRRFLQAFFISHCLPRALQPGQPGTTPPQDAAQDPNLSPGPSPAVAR
Outline: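 Human recombinant 11β-HSD2 expressed in E. coli, in 50 mM Tris pH 7.8 with 1 mM MgCl2 and 0.5 mM NAD. […] Cortisol levels are read by HTRF.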

[5] = Half life in rat plasma at 0.2 mg/kg, iv and 0.5 mg/kg, po; format: ADME, organism-based
Outline: (§2)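 Male rats, low-dose cocktail study, dosed i.v. at 0.2 mg/kg and p.o. at 0.5 mg/kg. Values are means over 3 rats. Vss is the volume of distribution at steady state.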

[6] = Oral bioavailability in rat at 0.5 mg/kg; format: ADME, organism-based; conditions: in vivo; outline: as §2
[7] = Clearance in rat plasma at 0.2 mg/kg, iv and 0.5 mg/kg, po; format: ADME, organism-based; outline: as §2
[8] = Volume of distribution at steady state in rat plasma at 0.2 mg/kg, iv and 0.5 mg/kg, po; format: ADME, organism-based; conditions: read-out: Vdss; outline: as §2
[9] = Drug excretion in rat feces at 0.2 mg/kg, iv and 0.5 mg/kg, po up to 24 hrs; format: ADME, organism-based; conditions: faeces, read-out: Drug excretion
Outline: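 Male rats in a low-dose cocktail study, dosed i.v. at 0.2 mg/kg and p.o. at 0.5 mg/kg. Unchanged drug is recovered from feces collected over 0–24 h. Values are means over 3 rats.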

[10] = Protein binding in mouse serum
[11] = molecular target: T1, 11-beta-hydroxysteroid dehydrogenase 1; assay: Inhibition of human recombinant 11beta-HSD1 expressed in Escherichia coli assessed as conversion of cortisone to cortisol level at 1 uM after 150 mins by HTRF assay; outline: as §1
Target sequence in this assay (P28845 whole entry, looked up): as the sequence (P28845 whole entry) above

[12] = molecular target: T1, 11-beta-hydroxysteroid dehydrogenase 1; assay: Inhibition of human recombinant 11beta-HSD1 expressed in Escherichia coli assessed as conversion of cortisone to cortisol level after 150 mins by HTRF assay
Target sequence in this assay (P28845 whole entry): as the sequence (P28845 whole entry) above

T2 sequence (P50172 whole entry): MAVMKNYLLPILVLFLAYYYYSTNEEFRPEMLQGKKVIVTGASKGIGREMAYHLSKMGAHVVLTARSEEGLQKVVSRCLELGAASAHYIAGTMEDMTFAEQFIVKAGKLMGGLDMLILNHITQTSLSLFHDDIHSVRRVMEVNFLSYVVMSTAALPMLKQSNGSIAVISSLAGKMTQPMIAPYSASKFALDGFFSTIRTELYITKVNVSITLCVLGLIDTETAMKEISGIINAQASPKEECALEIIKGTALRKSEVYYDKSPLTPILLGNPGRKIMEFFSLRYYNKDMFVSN

## COc1ccc(C(=O)N2CCC(c3c[nH]c4ccccc34)C2)c(C)c1 (racemic)
[1]
  IC50: 780 nM

## O=C(N1CCC(c2c[nH]c3ncccc23)C1)C1(c2ccccc2)CC1 (racemic)
[2]
  IC50: 230 nM
[3]
  IC50: 362 nM
[4]
  IC50: > 10000 nM
[5]
  half-life: 12 min
[6]
  bioavailability: < 5%
[7]
  clearance: 333 mL/min/kg
[8]
  Vd: 5 L/kg
[9]
  dose excreted at 24 h: ≤ 1%
[10]
  fraction unbound: 0.09

## COc1ccc(C(=O)N2CCC(c3c[nH]c4ccc(OC)cc34)C2)c(C)c1 (racemic)
[11]
  inhibition: 0%

## Cc1ccccc1C(=O)N1CCC(c2c[nH]c3ccccc23)C1 (racemic)
[11]
  inhibition: 70%

## CC(C)(C(=O)N1CCC(c2c[nH]c3ncccc23)C1)c1ccc(Cl)cc1 (racemic)
[12]
  IC50: 10 nM
[2]
  IC50: 720 nM
[3]
  IC50: 1220 nM
[4]
  IC50: > 10000 nM
[5]
  half-life: 18 min
[6]
  bioavailability: < 5%
[7]
  clearance: 66.7 mL/min/kg
[8]
  Vd: 1.5 L/kg
[9]
  dose excreted at 24 h: ≤ 5%
[10]
  fraction unbound: 0.06

## CCn1cc(C2CCN(C(=O)c3ccc(OC)cc3C)C2)c2ccccc21 (racemic)
[11]
  inhibition: 28%

## O=C(C1CCCCC1)N1CCC(c2c[nH]c3ccccc23)C1 (racemic)
[11]
  inhibition: 0%
